Source: PubChem
The list is not random: actives were taken first. Their share in the collection is about 2.9%.
PAD4 inh – inhibitors of human PAD4 | Q9UM07 | recombinant PAD4, RCA probe fluorescence polarization | inhibition, % at 6.36 µM | hit rate 0.41% among 330,000;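 active means percent inhibition above a cutoff equal to the mean of all tested compounds plus 3 SD, cut at about 15% in these data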
SIAE inh – blocks human sialic acid acetylesterase. Q9HAT2. AID 1053197. hit rate 0.69% among 370,000. SIAE FP-Rh probe binding, fluorescence polarization. inhibition, % at 9.66 µM;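 active means inhibition above a cutoff: mean of compounds within the control limits plus 3 SD of those, cut at about 17% in these data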
Target sequence (Q9HAT2 whole entry, looked up): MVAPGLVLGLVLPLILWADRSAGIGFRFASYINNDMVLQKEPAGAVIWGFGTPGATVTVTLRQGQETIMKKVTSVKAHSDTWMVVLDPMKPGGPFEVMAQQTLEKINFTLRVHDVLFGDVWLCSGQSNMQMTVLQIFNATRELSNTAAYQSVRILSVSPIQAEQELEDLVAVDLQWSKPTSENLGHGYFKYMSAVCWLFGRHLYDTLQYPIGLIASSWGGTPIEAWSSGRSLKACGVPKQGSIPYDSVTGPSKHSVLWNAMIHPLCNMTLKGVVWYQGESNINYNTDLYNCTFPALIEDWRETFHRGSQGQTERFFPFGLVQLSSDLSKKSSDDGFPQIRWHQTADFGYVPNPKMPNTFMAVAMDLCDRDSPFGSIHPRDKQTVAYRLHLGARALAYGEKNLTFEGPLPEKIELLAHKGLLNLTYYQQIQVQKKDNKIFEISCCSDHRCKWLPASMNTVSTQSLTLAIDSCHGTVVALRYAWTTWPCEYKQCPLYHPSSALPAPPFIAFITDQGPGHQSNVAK
mABHD4 FP – inhibits mouse alpha/beta hydrolase domain 4 | hit rate 0.54% among 370,000 | inhibition, % at 8.92 µM | purified mABHD4, FP-Rh probe fluorescence polarization;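 active means inhibition exceeding the mean over every tested compound plus 3 SD, cut at about 30% in these data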
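Assay system: mouse ABHD4 enzyme, wild type / Also added: fluorescent activity-based probe FP-Rh / Doses: single nominal dose of 8.92 µM, 0.89% DMSO final / Timing: 45 min compound pre-incubation plus 60 min probe step, 25 °C / Signal: FP readout, ex 525 nm / em 598 nm / Control set: S159A mutant/DMSO as 100%, compound-well median as 0%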
HTRA1 inhibitor – HTRA1 (human) protease inhibition. hit rate 0.5% among 340,000. Q92743. inhibition, % at 5.96 µM. recombinant HTRA1, FP-rhodamine activity-based probe, fluorescence polarization; in the data active means inhibition above about 36%
PRMT1 FP inh – inhibitors of human PRMT1 | Q99873 | recombinant PRMT1, activity-based probe fluorescence polarization | inhibition, % at 2.79 µM | hit rate 1.3% among 370,000;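 active means inhibition above about 21% made by adding two undisclosed values, limit read from the data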
TCR CD3 inh – human TCR-CD3 binding inhibition; inhibition, % at 9.4 µM; TAMRA-labeled TCR probe fluorescence, biochemical; hit rate 0.37% among 360,000; AID 651800;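 further: recombinant mutant TCR 2C K166C tagged with TAMRA read by polarization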
BSA probe FL – interferes with TAMRA-BSA probe, flagging TCR-CD3 hits; shares compounds with TCR CD3 inh; TAMRA-labeled BSA probe fluorescence counterscreen; inhibition, % at 9.4 µM; hit rate 10% among 1,200; AID 652035; in the data active means inhibition above about 23%
TCR-CD3 inh conf – TCR-CD3 interaction inhibition, confirmation. hit rate 48% among 1,200. shares compounds with TCR CD3 inh. inhibition, % at 9.4 µM. TAMRA-labeled TCR probe fluorescence binding assay
Hits are given with their value. Unless noted, no stated cut-off is given here; in the data, active means inhibition above about 19%; inactive means the rest.

What do the screens show for `Nc1nnc(CC(=O)N/N=C\c2cc([N+](=O)[O-])ccc2O)s1`?
PAD4 inh: inactive; SIAE inh: inactive; mABHD4 FP: inactive; HTRA1 inhibitor: inactive; PRMT1 FP inh: inactive; TCR CD3 inh: 35.8; BSA probe FL: inactive; TCR-CD3 inh conf: 25.4

Results for Cc1c(Cl)cnc(NC(=O)CSc2nnnn2C)c1Cl ?
PAD4 inh: inactive; SIAE inh: inactive; mABHD4 FP: inactive; HTRA1 inhibitor: inactive; PRMT1 FP inh: inactive; TCR CD3 inh: inactive

Results for CN(C)c1cccc2c(S(=O)(=O)NCC3CCN(C(=O)C(=O)c4cccs4)CC3)cccc12 ?
SIAE inh: inactive; mABHD4 FP: inactive; PRMT1 FP inh: inactive; TCR CD3 inh: inactive

How did Cc1[nH]c2ccccc2c1N=Nc1cccc(C(=O)O)c1 do in these assays?
PAD4 inh: inactive; SIAE inh: inactive; mABHD4 FP: inactive; HTRA1 inhibitor: inactive; PRMT1 FP inh: inactive; TCR CD3 inh: inactive

How did O=C(NCc1ccccc1Cl)c1ccc(Cn2cc(C(F)(F)F)ccc2=O)cc1 do in these assays?
PAD4 inh: inactive; SIAE inh: inactive; mABHD4 FP: inactive; HTRA1 inhibitor: inactive; PRMT1 FP inh: inactive; TCR CD3 inh: inactive

How did CC1CCN(S(=O)(=O)c2ccc(NC(=O)Cn3nnc(-c4ccccc4F)n3)cc2)CC1 do in these assays?
PAD4 inh: inactive; SIAE inh: inactive; mABHD4 FP: inactive; HTRA1 inhibitor: inactive; PRMT1 FP inh: inactive; TCR CD3 inh: 20; BSA probe FL: inactive; TCR-CD3 inh conf: 24

Results for CC(=O)NC(Cc1ccc2c(c1)OCO2)C(=O)N1CCCC1 (stereo not given) ?
SIAE inh: inactive; mABHD4 FP: inactive; PRMT1 FP inh: inactive

How did Cn1c(SCC(=O)N/N=C/c2cc([N+](=O)[O-])ccc2O)nnc1-c1ccccc1 do in these assays?
PAD4 inh: inactive; SIAE inh: inactive; mABHD4 FP: inactive; HTRA1 inhibitor: inactive; PRMT1 FP inh: inactive; TCR CD3 inh: 20.7; BSA probe FL: inactive; TCR-CD3 inh conf: inactive

Results for COc1ccc(COc2cc(-c3cccc(OC)c3)nc3ccc(NC(=O)c4cccnc4)cc23)cc1 ?
PAD4 inh: inactive; SIAE inh: inactive; mABHD4 FP: inactive; HTRA1 inhibitor: inactive; PRMT1 FP inh: inactive; TCR CD3 inh: 38; BSA probe FL: inactive; TCR-CD3 inh conf: 23

Results for CCC(c1nnnn1CCOC)N(Cc1cc2cc(C)c(C)cc2[nH]c1=O)CC1CCCO1 (stereo not given) ?
PAD4 inh: inactive; SIAE inh: inactive; mABHD4 FP: inactive; HTRA1 inhibitor: inactive; PRMT1 FP inh: inactive; TCR CD3 inh: inactive

Results for Cc1cc2oc3ccc(NCCCn4ccnc4)cc3c(=O)c2cc1C ?
PAD4 inh: inactive; SIAE inh: inactive; mABHD4 FP: inactive; HTRA1 inhibitor: inactive; PRMT1 FP inh: inactive; TCR CD3 inh: 35.0; BSA probe FL: inactive; TCR-CD3 inh conf: 20.3

What do the screens show for `CN(CC1CCOCC1)C(=O)CC1C(=O)NCCN1C/C=C/c1ccccc1` (stereo not given)?
PAD4 inh: inactive; SIAE inh: inactive; mABHD4 FP: inactive; HTRA1 inhibitor: inactive; PRMT1 FP inh: inactive; TCR CD3 inh: 94.7; BSA probe FL: inactive; TCR-CD3 inh conf: inactive

What do the screens show for `CCN1CCCCC(NC(=O)c2cc(OC)c(OC)c(OC)c2)C1=O` (stereo not given)?
SIAE inh: inactive; mABHD4 FP: inactive; PRMT1 FP inh: inactive

How did Cc1ccc(NC(=O)CSc2nnc(-c3cc(C)[nH]n3)n2N)cc1 do in these assays?
PAD4 inh: inactive; SIAE inh: inactive; mABHD4 FP: inactive; HTRA1 inhibitor: inactive; PRMT1 FP inh: inactive; TCR CD3 inh: inactive

What do the screens show for `Cc1cc([N+](=O)[O-])cc(/C=N\NC(=O)C2COc3ccccc3O2)c1O` (stereo not given)?
PAD4 inh: inactive; SIAE inh: inactive; mABHD4 FP: inactive; HTRA1 inhibitor: inactive; PRMT1 FP inh: inactive; TCR CD3 inh: 31.3; BSA probe FL: inactive; TCR-CD3 inh conf: 29.2

How did O=C(O)c1cccc(-n2cccc2/C=C2/NC(=O)N(c3ccc(Cl)cc3)C2=O)c1 do in these assays?
SIAE inh: inactive; mABHD4 FP: inactive; HTRA1 inhibitor: inactive; PRMT1 FP inh: 32; TCR CD3 inh: 36; BSA probe FL: inactive; TCR-CD3 inh conf: 31

How did C=CCn1c(C)cc(-c2csc(NC(=O)CCc3nc4ccccc4c(=O)[nH]3)n2)c1C do in these assays?
PAD4 inh: inactive; SIAE inh: inactive; mABHD4 FP: inactive; HTRA1 inhibitor: inactive; PRMT1 FP inh: inactive; TCR CD3 inh: 24.6; BSA probe FL: inactive; TCR-CD3 inh conf: inactive

Results for COc1ccc(Cl)cc1C(=O)NNC(=O)COC(=O)c1ccc(Br)o1 ?
PAD4 inh: inactive; SIAE inh: inactive; mABHD4 FP: inactive; HTRA1 inhibitor: inactive; PRMT1 FP inh: inactive; TCR CD3 inh: 20; BSA probe FL: inactive; TCR-CD3 inh conf: inactive

What do the screens show for `COc1ccc(NC(=O)CCCNS(=O)(=O)c2ccc3[nH]c(=O)oc3c2)cc1OC`?
SIAE inh: inactive; mABHD4 FP: inactive; PRMT1 FP inh: inactive

Results for NS(=O)(=O)c1ccc(N/N=C/c2ccc(C(=O)O)cc2)c([N+](=O)[O-])c1 ?
PAD4 inh: inactive; SIAE inh: inactive; mABHD4 FP: inactive; HTRA1 inhibitor: inactive; PRMT1 FP inh: inactive; TCR CD3 inh: inactive

What do the screens show for `Cc1cnc(C(=O)OCc2nc3ccsc3c(=O)[nH]2)cn1`?
PAD4 inh: inactive; SIAE inh: inactive; mABHD4 FP: inactive; HTRA1 inhibitor: inactive; PRMT1 FP inh: inactive; TCR CD3 inh: 28.2; BSA probe FL: inactive; TCR-CD3 inh conf: inactive

Results for Cc1ncc(CO)c2c1Oc1nc(-c3ccccc3)nc(SCC(=O)Nc3cccc(O)c3)c1C2 ?
PAD4 inh: inactive; SIAE inh: inactive; mABHD4 FP: inactive; HTRA1 inhibitor: inactive; PRMT1 FP inh: inactive; TCR CD3 inh: 21.4; BSA probe FL: inactive; TCR-CD3 inh conf: inactive

Results for CC(C)OC(=O)c1cc2c(ccn2C)n1CC(=O)N1CCC(Cc2ccccc2)CC1 ?
PAD4 inh: inactive; SIAE inh: inactive; mABHD4 FP: inactive; HTRA1 inhibitor: inactive; PRMT1 FP inh: inactive; TCR CD3 inh: inactive

Results for O=C(OCc1ccccc1)c1ccc(Br)o1 ?
PAD4 inh: inactive; SIAE inh: inactive; mABHD4 FP: inactive; HTRA1 inhibitor: inactive; PRMT1 FP inh: inactive; TCR CD3 inh: 48.2; BSA probe FL: inactive; TCR-CD3 inh conf: inactive

How did COc1ccc2c(c1)CN1C(=O)N(Cc3ccc(F)cc3)S(=O)(=O)CC21 (stereo not given) do in these assays?
SIAE inh: inactive; mABHD4 FP: inactive; PRMT1 FP inh: inactive
